Results published in publication PMC5412920 (Journal of Clinical Pharmacology, 2016).
Like-named read-outs stand apart in the source and are kept apart here.

Tests used:
[1] = cited from earlier work
[2] = Hepatic impairment study: safety and tolerability; type: in vivo, human
Procedure, shortened: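 Adverse events were collected from screening until follow-up at 7–14 days postdose and coded by System Organ Class and preferred term (MedDRA 17.0). Vital signs, ECGs and clinical laboratory tests were also recorded. Single fasted oral doses were 50 mg (mild), 50 or 25 mg (moderate), 20 mg (severe Child-Pugh) and 50 mg (healthy).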

[3] = type: in vivo, human; conditions: for AUCu, geometric least-squares mean / Cmax,u, geometric least-squares mean / AUCu / Cmax,u: unbound
[4] = Hepatic impairment study: excretion in urine; type: in vivo, human
Procedure, shortened: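 Urine from hepatic-impairment and healthy subjects was collected at −12 to 0 h predose, then 0–6, 6–12, 12–24, 24–36 and 36–48 h, and every 24 h to 120 h after a single oral dose. Dosing followed an overnight fast, with fasting until 4 h postdose. Analytes were measured by LC-MS/MS (positive electrospray, MRM) against carbon-13 internal standards.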

[5] = Renal impairment study: excretion in urine and blood dialysate; type: in vivo, human
Procedure, shortened: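 Subjects were ESRD patients on haemodialysis or healthy subjects with creatinine clearance >80 mL/min, each given 50 mg orally while fasted. ESRD patients were dosed once after dialysis and, after a washout of ≥7 days, once 1 h before dialysis. Urine was collected predose and in intervals to 72 h. Dialysate spot samples were taken every 30 min, and parameters were derived by the area under the excretion rate curve method. Analysis was by LC-MS/MS.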

[6] = Unbound fraction in plasma; type: in vitro ADME, human; conditions: human, plasma, oral, fu,av, hepatic impairment study, median (min-max)
Procedure, shortened: (§1)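 Unbound fraction was measured in human plasma by ultrafiltration after a single oral dose. Ultrafiltrate was analysed by LC-MS/MS in MRM mode with carbon-13 internal standards. Within each subject, the mean percentage unbound from 3 results was applied to all of that subject's samples to give the average fraction unbound (fu,av).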

[7] = tested on: plasma proteins; assay: Unbound fraction in plasma; type: in vitro ADME, human
Procedure, shortened: as §1

[8] = type: in vivo, human; conditions: for tmax / half-life: human, plasma, oral; for tmax: median (min-max); for half-life: arithmetic mean (SD); for AUCu/dose, geometric least-squares mean / Cmax,u/dose, geometric least-squares mean: unbound
[9] = Renal impairment study: safety and tolerability; type: in vivo, human
Procedure, shortened: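 In the renal-impairment study, adverse events were recorded from screening until follow-up and coded by System Organ Class and preferred term (MedDRA 17.0). Vital signs, ECGs and clinical laboratory tests were also recorded. All subjects received a single fasted oral 50 mg dose. Healthy subjects returned for follow-up 3–7 days later.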

[10] = non-Asian patients, 75 mg twice daily, used as exposure limit
[11] = healthy subjects, 50 mg, geometric mean (gCV%)
[12] = ESRD, treatment period 1 (50 mg after dialysis), geometric mean (gCV%)
[13] = severe hepatic impairment, 20 mg
[14] = moderate hepatic impairment, 50 or 25 mg

Cn1cnc2c(F)c(Nc3ccc(Br)cc3Cl)c(C(=O)NOCCO)cc21 [Selumetinib]
dose linearity of pharmacokinetics ([1]; healthy volunteers): linear pharmacokinetics up to 75 mg | mean steady-state AUC(0-12) [1, 10]: 4736 ng·h/mL | mean steady-state Cmax [1, 10]: 1307 ng/mL | most frequently reported AEs, diarrhea and vomiting, each ([2]; all 32 subjects (N = 2 each)): 6.3% | subjects reporting at least 1 AE ([2]; all 32 subjects, mild or moderate severity): 15.6% | tolerability ([2]; single oral dose 20-50 mg): well tolerated | AUC lower in the ESRD group (dosed post dialysis) vs healthy subjects ([3]; 50 mg): 28% | AUC lower when dosed before vs after dialysis ([3]; ESRD, 50 mg): 17% | Cmax lower when dosed before vs after dialysis ([3]; ESRD, 50 mg): 30% | CL/F [3, 11]: 19.1 L/h | Cmax ([3]; human, plasma, oral, 50 mg, Cmax, healthy subjects, geometric mean (gCV%)): 863 ng/mL | half-life ([3]; human, plasma, oral, 50 mg, t1/2, healthy subjects, arithmetic mean (SD)): 7.34 h | AUCu, geometric least-squares mean ([3]; ESRD, treatment period 1): 10.25 ng·h/mL | Cmax,u, geometric least-squares mean ([3]; ESRD, treatment period 1): 3.95 ng/mL | AUCu [3, 12]: 10.3 (20.1) ng·h/mL | Cmax,u [3, 12]: 3.95 (34.7) ng/mL | AUCu, geometric least-squares mean ([3]; healthy subjects): 10.55 ng·h/mL | Cmax,u, geometric least-squares mean ([3]; healthy subjects): 3.48 ng/mL | AUCu [3, 11]: 10.6 (23.0) ng·h/mL | Cmax,u [3, 11]: 3.48 (42.5) ng/mL | dose excreted in urine ([4]; healthy subjects, 50 mg): 0.44% | dose excreted in urine ([4]; mild hepatic impairment, 50 mg): 0.46% | dose excreted in urine ([4]; moderate hepatic impairment): 0.50% | dose excreted in urine [4, 13]: 0.90% | dose excreted in dialysate ([5]; ESRD, dosed 1 h before dialysis): 0.92% | fraction excreted in urine ([5]; healthy subjects, 50 mg): 0.49% | clearance ([5]; human, blood dialysate, oral, 50 mg): 9.63 mL/min | dialysis clearance in ESRD as percentage of CL/F in the healthy subjects group ([5]; in vivo): approximately 3% | fraction unbound ([6]; 20 mg, severe impairment): 0.0065 | fraction unbound ([6]; 50 mg, healthy subjects): 0.0035 | fraction unbound ([6]; 50 mg, mild impairment): 0.0028 | fraction unbound ([6]; 50 mg, moderate impairment, 50 mg dose only): 0.003 | difference of unbound fraction compared with healthy subjects ([7]; hepatic impairment study, mild or moderate impairment): ≤ 20% | increase in the unbound fraction compared with healthy subjects ([7]; hepatic impairment study, severe impairment): ~90% | fraction unbound ([7]; human, plasma, oral, 50 mg, fu,av, renal impairment study, healthy subjects, median (min-max)): 0.004 | AUC/dose, geometric least-squares mean ([8]; healthy subjects, 50 mg): 53.64 ng·h/mL/mg | Cmax/dose, geometric least-squares mean ([8]; healthy subjects, 50 mg): 18.88 ng/mL/mg | tmax ([8]; 20 mg, severe hepatic impairment): 1 h | half-life ([8]; 50 mg, t1/2, healthy subjects): 8.02 h | half-life ([8]; 50 mg, t1/2, mild hepatic impairment): 7.72 h | half-life ([8]; 50 mg, t1/2, moderate hepatic impairment, 50 mg dose only): 9.92 h | tmax ([8]; 50 mg, healthy subjects): 1 h | tmax ([8]; 50 mg, mild hepatic impairment): 1.25 h | tmax ([8]; 50 mg, moderate hepatic impairment, 50 mg dose only): 1 h | AUC/dose lower than in healthy subjects ([8]; mild hepatic impairment): 14% | Cmax/dose lower than in healthy subjects ([8]; mild hepatic impairment): 22% | AUC/dose, geometric least-squares mean ([8]; mild hepatic impairment, 50 mg): 45.93 ng·h/mL/mg | Cmax/dose, geometric least-squares mean ([8]; mild hepatic impairment, 50 mg): 14.82 ng/mL/mg | AUC/dose higher than in healthy subjects ([8]; moderate hepatic impairment): 59% | Cmax/dose higher than in healthy subjects ([8]; moderate hepatic impairment): 25% | AUC/dose, geometric least-squares mean [8, 14]: 85.11 ng·h/mL/mg | Cmax/dose, geometric least-squares mean [8, 14]: 23.57 ng/mL/mg | AUC/dose higher than in healthy subjects ([8]; severe hepatic impairment): 57% | AUC/dose, geometric least-squares mean [8, 13]: 84.29 ng·h/mL/mg | Cmax/dose, geometric least-squares mean [8, 13]: 18.53 ng/mL/mg | AUCu/dose, geometric least-squares mean ([8]; healthy subjects, 50 mg): 0.1837 ng·h/mL/mg | Cmax,u/dose, geometric least-squares mean ([8]; healthy subjects, 50 mg): 0.06473 ng/mL/mg | AUCu/dose, geometric least-squares mean ([8]; mild hepatic impairment, 50 mg): 0.1271 ng·h/mL/mg | Cmax,u/dose, geometric least-squares mean ([8]; mild hepatic impairment, 50 mg): 0.04094 ng/mL/mg | AUCu/dose, geometric least-squares mean [8, 14]: 0.2585 ng·h/mL/mg | Cmax,u/dose, geometric least-squares mean [8, 14]: 0.07165 ng/mL/mg | AUCu/dose, geometric least-squares mean [8, 13]: 0.5828 ng·h/mL/mg | Cmax,u/dose, geometric least-squares mean [8, 13]: 0.1280 ng/mL/mg | AEs reported ([9]; healthy subjects, 50 mg): No AEs were reported | tolerability ([9]; single oral dose 50 mg): well tolerated
